T cruzi growth-1 = blocks T. cruzi growth in NIH3T3 culture; 77,000 tested, 5.9% active; T. cruzi beta-gal in NIH3T3, GalScreen luminescence, 90 h; AID 624255; inhibition, % at 8.34 µM;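 active = mean inhibition above about 93%, with at least 55% of replicates each passing it, limit read from the data, passing the limit was not always enough; inconclusive = only one of those two conditions holds; inactive = neither condition holds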
IDH1 R132H inh = inhibitors of human IDH1 R132H; O75874; IDH1 R132H reductase, diaphorase/resazurin fluorescence, 60 min; inhibition, % at 10 µM; 70,000 tested, 0.18% active; in the data active = inhibition above about 34%; inconclusive = no clear call, values can overlap the other calls; inactive = below about 11%;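 also: 0% = DMSO and 100% = no enzyme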
KDM4C inh = KDM4C (human) demethylase inhibition; GST-KDM4C 2-372, H3K9me3 peptide, LANCE TR-FRET; inhibition, % at 12.5 µM; 96,000 tested, 0.15% active;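 active = mean replicate inhibition above about 25%, with at least 55% of replicates also reaching it, limit read from the data, passing the limit was not always enough; inconclusive = only one of those two conditions met; inactive = neither condition met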
Target sequence (Q9H3R0 2-372 limits assumed): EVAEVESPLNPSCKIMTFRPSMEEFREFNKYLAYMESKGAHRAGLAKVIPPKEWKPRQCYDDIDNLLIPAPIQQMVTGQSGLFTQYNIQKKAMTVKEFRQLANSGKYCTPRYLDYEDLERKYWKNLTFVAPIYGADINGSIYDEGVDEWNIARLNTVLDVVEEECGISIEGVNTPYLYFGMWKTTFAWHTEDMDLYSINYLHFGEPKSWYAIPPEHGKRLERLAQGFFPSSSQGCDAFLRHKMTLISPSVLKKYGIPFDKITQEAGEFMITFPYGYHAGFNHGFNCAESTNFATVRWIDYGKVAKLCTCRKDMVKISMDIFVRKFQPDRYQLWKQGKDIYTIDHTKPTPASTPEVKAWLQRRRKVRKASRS
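System: N-terminal GST-fused human GASC-1 (KDM4C) fragment, residues 2-372; amount: enzyme final amount 10 nM; incubation: reaction 30 min RT, detection step 1 h RT; medium: HEPES buffer, pH 7.5, plus ascorbate; technique: LANCE TR-FRET, Eu antibody, ULight-streptavidin, EDTA, ex 340 nm, em 618/671 nm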
T cruzi growth-2 = inhibitors of T. cruzi proliferation. inhibition, % at 8.35 µM. 5,600 tested, 72% active. T. cruzi beta-gal in NIH3T3, GalScreen luminescence, 90 h. shares compounds with T cruzi growth-1;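 active = mean replicate inhibition above about 95% and at least 55% of replicates individually reaching it, limit read from the data; inconclusive = only one of the two criteria is met; inactive = neither criterion is met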
T cruzi growth-3 = Trypanosoma cruzi proliferation inhibition | shares compounds with T cruzi growth-1 | T. cruzi beta-gal in NIH3T3, GalScreen luminescence, 90 h | inhibition, % at 2.09 µM | 5,600 tested, 21% active | AID 651740;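 active = mean inhibition above about 95%, with at least 55% of replicates also reaching it, limit read from the data; inconclusive = meets just one of the two conditions; inactive = meets neither condition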;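 also: plate controls were neutral control median for no effect and positive control median for full effect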
3T3 cytotox = NIH/3T3 (mouse) viability loss. 5,600 tested, 14% active. AID 651742. cytotoxicity (signal decrease), % at 8.35 µM. shares compounds with T cruzi growth-1. NIH/3T3 viability, CellTiter-Glo ATP luminescence, 90 h;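 active = mean signal decrease across replicates above about 35% based on untreated-well scatter, with enough replicates individually passing, limit read from the data; inconclusive = no rule stated though some were filed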;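 also: 0% = median of neutral control wells and 100% = median of positive control wells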
NIH3T3 tox 2 = cytotoxicity in mouse NIH/3T3 fibroblasts. shares compounds with T cruzi growth-1. 5,600 tested, 56% active. inhibition, % at 24.9 µM. NIH/3T3 viability, CellTiter-Glo ATP luminescence, 90 h. AID 651744;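 active = mean loss of cell viability signal at or above a set limit, and enough replicates individually reaching it; inconclusive = meets only the mean limit or only the replicate share; inactive = meets neither condition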;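 also: 0% = median of neutral control wells and 100% = median of positive control wells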
An asterisk follows results filed as active; ? = inconclusive; / = not tested or not shown. This excerpt belongs to a sample that is enriched for hits.

SMILES	T cruzi growth-1	IDH1 R132H inh	KDM4C inh	T cruzi growth-2	T cruzi growth-3	3T3 cytotox	NIH3T3 tox 2
COc1ccc(S(=O)(=O)N2C[C@@H](O)COC[C@H]3O[C@@H](CC(=O)NCc4ccc(Cl)c(Cl)c4)CC[C@@H]32)cc1	118*	/	10	107*	25	8	26
COc1ccccc1S(=O)(=O)N(C)C[C@H]1Oc2ncc(-c3ccc(C)cc3)cc2C(=O)N([C@H](C)CO)C[C@@H]1C	99*	0	0	99*	71	64*	37*
OC[C@@H]1[C@H](c2ccc(C#CC3(O)CCCC3)cc2)[C@H]2CN(Cc3cccnc3)CCCCN12	120*	/	2	107*	92	31	32*
C/C=C/c1cnc2c(c1)C(=O)N([C@H](C)CO)C[C@@H](C)[C@@H](CN(C)C(=O)c1cnccn1)O2	/	0	1	/	/	/	/
COc1ccccc1CNC(=O)C[C@H]1CC[C@H]2[C@@H](COC[C@H](O)CN2Cc2cccc(-c3ccncc3)c2)O1	120*	/	-3	98*	79	3	24
C[C@@H]1CCCCO[C@H](CN(C)S(=O)(=O)c2ccccc2)[C@H](C)CN([C@H](C)CO)C(=O)c2cc(NC(=O)Nc3ccc(C(F)(F)F)cc3)ccc2O1	87	-1	0	/	/	/	/
C[C@H](CO)N1C[C@H](C)[C@H](CN(C)Cc2ccc(C(=O)Nc3ccccc3N)cc2)Oc2c(NC(=O)C3CCOCC3)cccc2C1=O	86	0	5	/	/	/	/
CNC[C@@H]1Oc2c(NC(=O)Nc3cccc4ccccc34)cccc2C(=O)N([C@@H](C)CO)C[C@H]1C	39	2	-1	/	/	/	/
C[C@@H]1CN([C@H](C)CO)S(=O)(=O)c2ccc(C#CC3CC3)cc2O[C@@H]1CN(C)CC1CCOCC1	48	0	-2	/	/	/	/
C[C@@H]1CN([C@H](C)CO)S(=O)(=O)c2ccc(C#Cc3ccccc3)cc2O[C@@H]1CN(C)C	28	1	-1	/	/	/	/
OC[C@H]1[C@H](c2ccc(C#CC3CC3)cc2)[C@@H]2CN(CCC(F)(F)F)CCCCN12	90	/	/	/	/	/	/
C[C@@H]1CN([C@H](C)CO)C(=O)CCCn2cc(nn2)CO[C@@H]1CN(C)S(=O)(=O)c1ccc2ccccc2c1	34	/	3	/	/	/	/
COc1ccc(NC(=O)Nc2ccc3c(c2)C(=O)N([C@@H](C)CO)C[C@H](C)[C@H](CN(C)C)OCCCC[C@H](C)O3)cc1	96*	/	0	64	-39	-10	4
COc1ccccc1-c1ccc2c(c1)[C@@H]1[C@@H](CCN1S(=O)(=O)c1ccccc1OC)[C@H](CO)N2	26	/	-1	/	/	/	/
CC(C)NC(=O)N1CC[C@@H]2[C@@H](CO)N(C)c3ccc(-c4ccc(F)cc4)cc3[C@@H]21	100*	/	0	105*	101*	-22	49*
CC(C)CC#Cc1cnc2c(c1)C(=O)N([C@@H](C)CO)C[C@H](C)[C@@H](CN(C)Cc1cccc(F)c1)O2	102*	-2	1	108*	83	17	105*
CCCNC(=O)N(C)C[C@@H]1Oc2ncc(C#Cc3ccccc3F)cc2C(=O)N([C@H](C)CO)C[C@H]1C	107*	-6	13	97*	16	4	43*
C[C@H]1CCCCO[C@@H](CN(C)Cc2ccc(C(=O)O)cc2)[C@@H](C)CN([C@@H](C)CO)C(=O)c2cc(NC(=O)C3CCCCC3)ccc2O1	-18	1	1	/	/	/	/
OC[C@@H]1[C@H](c2ccc(C#CC3CC3)cc2)[C@H]2CN(CCC(F)(F)F)CCCCN12	105*	/	/	108*	?	29	104*
O=C(Nc1ccc(Cl)cc1)N[C@@H]1CC[C@H](CCn2cc(-c3ccccc3F)nn2)O[C@@H]1CO	102*	0	-2	98*	53	4	?
C[C@@H]1CN([C@@H](C)CO)C(=O)c2cc(C#Cc3ccccc3F)cnc2O[C@H]1CN(C)S(C)(=O)=O	69	-6	1	/	/	/	/
COc1ccc(CN2C[C@@H](C)[C@H](OC)CN(C)C(=O)c3ccc(NC(=O)c4nc5ccccc5s4)cc3OC[C@H]2C)cc1	91	-1	1	/	/	/	/
C[C@H](CO)N1C[C@H](C)[C@H](CN(C)C(=O)c2ccccc2)OCCCC[C@H](C)Oc2ccc(NC(=O)c3ccccc3)cc2C1=O	30	/	0	/	/	/	/
O=C(C[C@@H]1CC[C@@H]2[C@H](COC[C@H](O)CN2S(=O)(=O)c2ccc(F)cc2)O1)N[C@H]1CCN(Cc2ccccc2)C1	22	/	1	/	/	/	/
OC[C@H]1[C@@H](c2ccc(C#CC3(O)CCCC3)cc2)[C@H]2CN(Cc3cccnc3)CCCCN21	103*	/	1	49	-43	2	4
SMILES	T cruzi growth-1	IDH1 R132H inh	KDM4C inh	T cruzi growth-2	T cruzi growth-3	3T3 cytotox	NIH3T3 tox 2
COc1ccccc1S(=O)(=O)N[C@@H]1CC[C@@H](CC(=O)N2CCCCC2)O[C@@H]1CO	-33	0	-1	/	/	/	/
COc1ccc(S(=O)(=O)N(C)C[C@@H]2Oc3ncc(C#Cc4ccccc4)cc3C(=O)N([C@H](C)CO)C[C@@H]2C)cc1	109*	-1	0	101*	33	-4	63*
COc1ccc(S(=O)(=O)N2CC[C@@H]3[C@H]2c2cc(C#Cc4ccccc4OC)ccc2N[C@@H]3CO)cc1	107*	/	-1	106*	111*	21	16
C[C@H](CO)N1C[C@H](C)[C@H](CN(C)C(=O)NC2CCCCC2)Oc2ccc(NC(=O)Nc3ccc4c(c3)OCO4)cc2CC1=O	13	1	-1	/	/	/	/
C[C@@H]1CN([C@@H](C)CO)C(=O)c2cc(NC(=O)Nc3ccc(F)cc3)ccc2O[C@@H](C)CCCCO[C@@H]1CN(C)S(=O)(=O)c1cccs1	-51	0	13	/	/	/	/
C[C@H](CO)N1C[C@H](C)[C@H](CN(C)Cc2ccc(C(F)(F)F)cc2)Oc2ccc(NC(=O)CCN3CCOCC3)cc2CC1=O	?	-1	1	-42	19	-5	3
COc1cccc(CN(C)C[C@@H]2OCc3ccccc3-c3ccccc3C(=O)N([C@@H](C)CO)C[C@@H]2C)c1	49	/	3	/	/	/	/
CC(C)CC#Cc1ccc([C@@H]2[C@@H](CO)N3CCCCN(C(=O)NC4CCCC4)C[C@H]23)cc1	84	/	1	/	/	/	/
C[C@H]1CCCCO[C@@H](CN(C)Cc2ccc(C(F)(F)F)cc2)[C@@H](C)CN([C@@H](C)CO)C(=O)c2cc(NC(=O)Nc3ccc(F)cc3)ccc2O1	94	/	1	/	/	/	/
C[C@H]1CCCCO[C@H](CN(C)C(=O)c2ccccc2)[C@@H](C)CN([C@@H](C)CO)C(=O)c2cc(NC(=O)C3CCCCC3)ccc2O1	21	-1	0	/	/	/	/
COc1cccc(C#Cc2ccc([C@@H]3[C@@H](CO)N(C(=O)C4CC4)[C@H]3C#N)cc2)c1	92	/	-2	/	/	/	/
C/C=C/c1ccc([C@@H]2[C@H](CO)N3CCCCN(S(=O)(=O)c4cccc(C)c4)C[C@@H]23)cc1	76	/	-1	/	/	/	/
O=C(c1ccccc1)N1C[C@H]2[C@@H](c3ccccc31)[C@@H](CO)N2C(=O)CN1CCOCC1	-28	/	0	/	/	/	/
